Compound activity from PubChem BioAssay.
NALP1 inh: blocks the NALP1 inflammasome reconstituted in yeast; 280,000 tested, 0.61% active; S. cerevisiae NALP1/ASC/caspase-1 growth, X-gal OD620, 72 h; inhibition, % at 10 µM; AID 2071; in the data active means inhibition mostly above about 24%, no sharp cut-off; inactive means mostly below about 32%
A1 inh: inhibitors of the anti-apoptotic protein A1, read as caspase activation. MEF A1-2A-BIM cells, Caspase-Glo 3/7 luminescence, 3 h; percent of clofoctol response, vehicle zero. caspase activation, % (test concentration not listed). 330,000 tested, 0.066% active. AID 2462;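 active means over half of replicate activation scores above 10%, or exactly half above 10 with the replicate mean above 10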
NLRP3 yeast inh: NALP3 inhibition in yeast. Yeast reconstituted NLRP3/ASC/caspase-1, beta-gal luminescence, 24 h. 330,000 tested, 0.39% active. inhibition, % at 10 µM;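 active means inhibition of 50% or more; inactive means inhibition below 50%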
T cell HTS: T cell immune modulators affecting CD8 T cell-vesicle binding | 2C CD8+ T cell-vesicle binding, flow cytometry; hits give low values | response (vesicle binding), % at 7 µM | 330,000 tested, 0.068% active | AID 2052;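 active means response, share of CD8 T cells binding vesicles, and their 90th percentile fluorescence all below set limits, cut at about 80% in these data, passing the limit was not always enough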;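 further: values below 100% mean blocked vesicle binding to the CD8+ T cells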
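Also added: QL9-peptide-loaded Drosophila micro-vesicles bearing Ld, ICAM-1 and B7-1; Test system: purified 2C TCR transgenic mouse naive CD8+ T cells; Measured by: cytometric PE anti-B7-1 and Alexa647 anti-CD8 signals after 1% paraformaldehyde fixation; Timing: binding step 1.5 h, 37 °C, antibody labelling 20 min, ice.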
NALP3 confirm: confirmation of NALP3 inhibitors in yeast; shares compounds with NLRP3 yeast inh; yeast expressing human NALP3, luminescence; inhibition, % at 10 µM; 1,300 tested, 81% active; in the data active means inhibition above about 48%
Casp1 ASC ctr: caspase-1-ASC yeast counter-screen hit; shares compounds with NLRP3 yeast inh; yeast expressing Caspase-1-ASC, luminescence counter screen; inhibition, % at 10 µM; 1,000 tested, 66% active
NALP3 retest: confirmation retest of NALP3 inhibitors in yeast | shares compounds with NLRP3 yeast inh | yeast expressing human NALP3, luminescence read-out | inhibition, % at 10 µM | 1,000 tested, 53% active
Of the large screens only hits and unclear results are named; the others gave an inactive call (follow-up assays come after a bar, where shown). A selection: hits, their analogues and other compounds. The true share with any hit is near 1%. Unless noted, no stated cut-off is given here; in the data, active means inhibition above about 50%; inactive means the rest.

Cc1nc(-c2ccc(NC(=O)c3ccco3)cc2)cs1	none
Cc1cc(Cl)c2oc(C(=O)N(C)Cc3ccon3)c(C)c2c1	NALP1 inh 41.5, NLRP3 yeast inh 50.1 | NALP3 confirm 47.7 | Casp1 ASC ctr inactive | NALP3 retest inactive
COc1cc(C2(c3ccc(O)c(OC)c3)C(=O)N(C)c3ccc(C)cc32)ccc1O	none (no result: NALP1 inh)
CCCCCCCCCCCCCCCC(=O)OC(CC(=O)O)C[N+](C)(C)C (stereo not given)	NLRP3 yeast inh 57.0 (no result: NALP1 inh, A1 inh) | NALP3 confirm inactive | Casp1 ASC ctr 67.0 | NALP3 retest inactive
CSc1nsc(SCC(=O)NCc2ccc(C)cc2)n1	NLRP3 yeast inh 51 | NALP3 confirm 62 | Casp1 ASC ctr inactive | NALP3 retest inactive
CCC(C(=O)OC)n1cnc2scc(-c3ccc(C)c(C)c3)c2c1=O (stereo not given)	NALP1 inh 100, NLRP3 yeast inh 97 | NALP3 confirm 99 | Casp1 ASC ctr 99 | NALP3 retest 98
CCCn1nc(C(=O)Nc2ccc(-n3cnnn3)cc2)c2ccccc2c1=O	none (no result: NALP1 inh, A1 inh, T cell HTS)
Oc1ccc(-c2cn3c(n2)SCC3)cc1	none
CCCCNC(=O)Oc1c(Br)cc2sc(=O)oc2c1Br	NLRP3 yeast inh 72 (no result: NALP1 inh) | NALP3 confirm 62
COc1cc(C=O)c(Br)cc1OCC(=O)NCCc1ccccc1	none | NALP3 confirm inactive
CN1CCN(C(=O)CNC(=O)C23CC4CC(CC(C4)C2)C3)CC1	none (no result: NALP1 inh)
Cn1cccc1C1CCCN1CC(=O)Nc1ccc(F)c(F)c1F (stereo not given)	none (no result: NALP1 inh)
CN(c1ccccc1)S(=O)(=O)c1nnc(NC(=O)C2CCCCC2)s1	none
c1ccc(Oc2cc(-c3ccccc3)ncn2)cc1	NLRP3 yeast inh 52.1 | NALP3 confirm inactive | Casp1 ASC ctr 70.8 | NALP3 retest 54.6
COc1cc(NC(=O)c2ccccc2)c(C)cc1NC(=O)CC(CC(=O)O)c1ccccc1 (stereo not given)	none
Cc1cccc2c1-c1sc(C(=O)N3CCCCC3)cc1CO2	none
O=C(c1csc2c1CCCC2)N1CCN(c2cccc(C(F)(F)F)c2)CC1	none | NALP3 confirm inactive
CNCc1cc(Br)c(OCC(=O)Nc2ccccc2OC)c(OC)c1	none
CCn1c(COc2ccccc2)nnc1SCC(=O)Nc1ccc(N2CCOCC2)cc1	none
CC(NC(=O)c1ccccc1F)C12CC3CC(CC(C3)C1)C2 (stereo not given)	NLRP3 yeast inh 51 (no result: NALP1 inh) | NALP3 confirm 60 | Casp1 ASC ctr 53 | NALP3 retest inactive
O=C(c1cccc(C(F)(F)F)c1)N1CCC2(CC1)NCCc1[nH]cnc12	none
O=C(Nc1cccc(Cl)c1)c1cnn2cccnc12	NLRP3 yeast inh 53.5 | NALP3 confirm 78.8 | Casp1 ASC ctr inactive | NALP3 retest 56.0
COc1cc(/C=C2\SC(=Nc3ccccc3)N(CCc3c[nH]c4ccccc34)C2=O)ccc1OC(C)C(=O)O (stereo not given)	none
Cn1c(/C=N/Nc2nc3ccccc3[nH]2)nc2ccccc21	NLRP3 yeast inh 51 | NALP3 confirm 74 | Casp1 ASC ctr inactive | NALP3 retest inactive
O=c1cnn(-c2ccccc2)c(-c2ccccc2)c1	NLRP3 yeast inh 56.1 | NALP3 confirm 78.6 | Casp1 ASC ctr 58.5 | NALP3 retest 56.1
C/C(=N\NC(=S)Nc1cccc(C)c1)c1ccccc1	none
O=C(Nc1ccc(F)c(Cl)c1)c1ccccc1	NLRP3 yeast inh 61 (no result: NALP1 inh) | NALP3 confirm 82 | Casp1 ASC ctr 70 | NALP3 retest 63
C/C(=N/NC(=O)c1ccc(C(C)(C)C)cc1)c1ccccn1	NLRP3 yeast inh 65.7 (no result: NALP1 inh) | NALP3 confirm 55.0 | Casp1 ASC ctr 83.2 | NALP3 retest 78.7
O=C(Nc1cc2ccccc2oc1=O)c1ccccc1	NLRP3 yeast inh 60 | NALP3 confirm 73 | Casp1 ASC ctr 51 | NALP3 retest 53
CO/N=C(\Cn1ncc(N2CCCC2)c(Br)c1=O)c1ccc(Cl)cc1	NLRP3 yeast inh 77 | NALP3 confirm 69 | Casp1 ASC ctr 78 | NALP3 retest 57
Cn1c(N2CCCC2)nc2c1c(=O)n(Cc1ccc(Cl)cc1)c(=O)n2C	NLRP3 yeast inh 73.7 | NALP3 confirm inactive
CCn1c(O)c(C=Nc2ccccc2)sc1=S	NLRP3 yeast inh 54 | NALP3 confirm 58 | Casp1 ASC ctr 56 | NALP3 retest 60
O=C(Nc1ccc2oc(-c3ccccc3)nc2c1)c1ccco1	NLRP3 yeast inh 77 | NALP3 confirm inactive
